The values below come from ChEMBL document CHEMBL1129978, “Effect of structural modification of enol-carboxamide-type nonsteroidal antiinflammatory drugs on COX-2/COX-1 selectivity” (J Med Chem, 1997).

Assay [1] deals with T1, Prostaglandin G/H synthase 1 (Homo sapiens, UniProt P23219). In words: Inhibition of human Prostaglandin G/H synthase 1 at 0.1 ug/mL expressed as mean percent inhibition of control PGE-2 production. In a few lines: (§1)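 Human COX-1 and COX-2 genes expressed in a baculovirus system; microsomes prepared from High Five insect cells and used as the enzyme source. Activity read as PGE2 production. Each dose run in duplicate wells within each experiment, and values given as mean percent inhibition of control PGE2.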
T1 sequence (P23219 whole entry): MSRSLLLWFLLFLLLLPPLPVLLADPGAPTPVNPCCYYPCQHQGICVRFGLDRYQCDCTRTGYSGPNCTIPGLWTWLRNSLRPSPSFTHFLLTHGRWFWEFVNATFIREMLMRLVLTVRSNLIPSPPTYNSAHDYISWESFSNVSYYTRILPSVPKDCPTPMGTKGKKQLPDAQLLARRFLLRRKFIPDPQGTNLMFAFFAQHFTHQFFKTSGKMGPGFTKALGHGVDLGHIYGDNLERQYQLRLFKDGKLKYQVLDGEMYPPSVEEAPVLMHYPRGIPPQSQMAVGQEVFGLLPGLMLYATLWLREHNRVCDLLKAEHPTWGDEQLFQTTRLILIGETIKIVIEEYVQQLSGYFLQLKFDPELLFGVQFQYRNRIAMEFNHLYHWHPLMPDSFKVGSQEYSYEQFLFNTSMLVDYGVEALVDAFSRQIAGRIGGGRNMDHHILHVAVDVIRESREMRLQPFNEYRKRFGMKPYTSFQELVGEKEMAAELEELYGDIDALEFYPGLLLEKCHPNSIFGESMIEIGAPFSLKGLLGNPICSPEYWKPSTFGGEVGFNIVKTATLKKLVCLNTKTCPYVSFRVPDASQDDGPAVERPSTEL

The target in assay [2] is T1, Prostaglandin G/H synthase 1. In words: Inhibition of human Prostaglandin G/H synthase 1 at 1 ug/mL expressed as mean percent inhibition of control PGE-2 production. Put shortly:
as §1

For assay [3] the target is unchanged. In words: Inhibition of human Prostaglandin G/H synthase 1 at 10 ug/mL expressed as mean percent inhibition of control PGE-2 production. Put shortly:
as §1

Each structure is given as a SMILES string.

For orientation: inhibition means the relative decrease from the control value, in per cent. Consider `Cc1cc2c(s1)S(=O)(=O)N(C)C(C(=O)Nc1nccs1)=C2O`, for which the inhibition in assay [1] came out at 1%; in assay [2], 5%.

As to `CN1C(O)=C(C(=O)Nc2nccs2)c2ccc(Cl)cc2S1(=O)=O`, the inhibition in assay [1] is -8%; in assay [2], 66%; in assay [3], 99%.

For `O=C(Nc1ccc(Cl)cc1Cl)C1=C(O)N(Cc2ccccc2)S(=O)(=O)c2ccc(F)cc21`, the inhibition in assay [1] is 3%; in assay [2], 39%; in assay [3], 98%.

For the molecule `CN1C(C(=O)Nc2ccccn2)=C(O)c2ccc3ccccc3c2S1(=O)=O`, the inhibition in assay [1] was 29%; in assay [2] it was 78%; in assay [3], 100%.

With `Cc1cnc(NC(=O)C2=C(O)c3sc4cc(Cl)ccc4c3S(=O)(=O)N2C)s1`, the inhibition in assay [1] is 58%; in assay [2], 100%; in assay [3] it was 100%.

Regarding `CN1C(C(=O)Nc2ccccc2)=C(O)c2c(ccc3ccccc23)S1(=O)=O`, the inhibition was -5% in assay [2] and 18% in assay [3].

Take `Cc1ccc2c(c1)/C(=C(\O)Nc1ccccn1)C(=O)N(C)C2=O`: the inhibition was 22% in assay [1], 62% in assay [2] and 73% in assay [3].

Regarding `COc1ccc2c(c1)C(O)=C(C(=O)Nc1ccccc1)N(C)S2(=O)=O`, the inhibition in assay [1] was -6%; in assay [2] it was -5%; in assay [3], -3%.

As for `CN1C(C(=O)Nc2nccs2)=C(O)c2ccccc2S1(=O)=O`, the results for the inhibition in assay [2] and in assay [3] were 17% and 51%, respectively.

For `CN1C(O)=C(C(=O)Nc2ccccn2)c2ccc(Cl)cc2S1(=O)=O`, the figures for the inhibition in assay [1], in assay [2] and in assay [3] were 7%, 41% and 45%, respectively.

In the case of `Cc1ccc2c(c1)/C(=C(\O)Nc1ncc(C)s1)C(=O)N(C)C2=O`, the inhibition in assay [1] turned out to be 30%; in assay [2] it was 52%; in assay [3], 51%.

For `O=C(Nc1cccc(Cl)c1)C1=C(O)c2cc(Cl)ccc2SC1`, the inhibition in assay [1] was 31%; in assay [2], 26%; in assay [3], 54%.

As for `CN1C(C(=O)Nc2ncc(-c3ccccc3)s2)=C(O)c2ccccc2S1(=O)=O`, the inhibition in assay [1] came out at 6%; in assay [2] it was 55%; in assay [3], 97%.

Take `Cc1cc2c(o1)C(O)=C(C(=O)Nc1ncc(C)s1)N(C)S2(=O)=O`: the results for the inhibition in assay [1], in assay [2] and in assay [3] were -8%, -7% and 1%, respectively.

For the molecule `Cc1ccc2c(c1)C(O)=C(C(=O)Nc1ccccn1)N(C)S2(=O)=O`, the inhibition in assay [1] is -9%; in assay [2], 5%.

With `CCCc1csc(NC(=O)C2=C(O)c3ccccc3S(=O)(=O)N2C)n1`, the results for the inhibition in assay [1], in assay [2] and in assay [3] were -3%, 1% and 44%, respectively.

For `CN1C(C(=O)Nc2ccccn2)=C(O)c2c(ccc3ccccc23)S1(=O)=O`, the inhibition is -10% in assay [2] and 25% in assay [3].

With `CN1C(C(=O)Nc2ccccc2)=C(O)c2c(c3cc(Cl)ccc3n2C)S1(=O)=O`, the values for the inhibition in assay [1] and in assay [2] were 1% and 10%, respectively.

Regarding `CN1C(O)=C(C(=O)Nc2ccccn2)c2cc(Cl)ccc2S1(=O)=O`, the results for the inhibition in assay [2] and in assay [3] were 53% and 96%, respectively.

In the case of `CN1C(C(=O)Nc2ccccn2)=C(O)c2c(c3cc(Cl)ccc3n2C)S1(=O)=O`, the inhibition amounted to 28% in assay [2] and 90% in assay [3].

Regarding `CCn1c2c(c3ccccc31)S(=O)(=O)N(C)C(C(=O)Nc1nccs1)=C2O`, the results for the inhibition in assay [2] and in assay [3] were -1% and 81%, respectively.

As for `Cn1c(C(=O)Nc2ccccn2)c(O)c2ccccc2c1=O`, the inhibition in assay [2] is -3%; in assay [3], 19%.

`Cc1cnc(NC(=O)C2=C(O)c3ccccc3SC2(C)C)s1`: the inhibition in assay [2] is 11%; in assay [3], 16%.

As for `COc1ccc2c(c1)C(O)=C(C(=O)Nc1ncc(C)s1)N(C)S2(=O)=O`, the inhibition in assay [1] is -1%.
